The values below come from PMC6690775 (FEBS letters, 2019).

For assay [1], the target named is T1, Hsp70-NBD (Homo sapiens, UniProt P0DMV8). The assay can be described thus: ITC binding of modified ADP analogues to Hsp70-NBD. The note with it: for ΔΗ: binding enthalpy change; for ΔS: binding entropy change.
Assay [2] concerns the target T2, Hsc70-NBD (Homo sapiens, UniProt P11142). As to the kind of experiment: ITC binding of modified ADP analogues to Hsc70-NBD. The note with it: for ΔΗ: binding enthalpy change; for ΔS: binding entropy change.
The target of assay [3] is T3, mortalin-NBD (Homo sapiens, UniProt P38646). As to the kind of experiment: ITC binding of modified ADP analogues to mortalin-NBD. The following applies: for ΔΗ: binding enthalpy change; for ΔS: binding entropy change.
In assay [4] the target is T2, Hsc70-NBD. The assay can be described thus: Competitive inhibition of ATPase activity. Format: biochemical. Put shortly: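 PNP/MESG coupling (0.2 U, 0.2 μM, 10 min, 25 °C); ATP at 50 μM final started reaction; A360 read each minute for 60 min, 25 °C; triplicates minus no-enzyme control. IC50 from one-site logIC50 fit of fractional activity; Kiapp from Morrison fit constrained by prior KM.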

Assay [5] addresses T3, mortalin-NBD. The assay can be described thus: Competitive inhibition of ATPase activity. The note with it: for inhibition of ATP hydrolysis of mortalin-NBD (in words): compared with ADP. It counts as biochemical. An outline of the steps: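 Human mortalin-NBD (residues 52–431) was expressed in E. coli Rosetta2(DE3) with a TEV-cleaved His6 tag, then purified by Ni, size-exclusion and Blue columns. Enzyme in binding buffer (HEPES pH 7.8, MgCl2, KCl) was mixed with PNP/MESG and inhibitor at 0–3 mM. ATP was added to 50 μM final, and A360 was read every minute for 60 min at 25 °C, in triplicate, minus no-enzyme control. IC50 came from a one-site logIC50 fit. Kiapp came from a Morrison fit constrained by Et 1 μM, ATP 50 μM and a previously determined KM.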

The target of assay [6] is T1, Hsp70-NBD. The assay can be described thus: Competitive inhibition of ATPase activity. It counts as biochemical. Put shortly:
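Human Hsp70-NBD (residues 1–381) was expressed in E. coli Rosetta2(DE3) with a TEV-cleaved His6 tag and purified by Ni, size-exclusion and Blue columns. Phosphate release (EnzChek; PNP 0.2 U, MESG 0.2 μM) was measured with inhibitor at 0–3 mM and ATP 50 μM final. A360 was read each minute for 60 min at 25 °C in triplicate, minus no-enzyme control. IC50 came from a one-site logIC50 fit of fractional activity; Kiapp came from a Morrison fit of V0.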

Assay [7] concerns the target T3, mortalin-NBD. The note with it: previously reported; cited from earlier work.
Setting [8] is: mortalin-NBD, ITC Kd relative to ADP.
Setting [9] is: read-out: KIapp, mortalin-NBD 1 μM, ATP 50 μM, 25 °C, Morrison fit.

Each structure is given as a SMILES string. Where two headings read alike, the source gives them in different places.

T1 sequence (P0DMV8 1-381): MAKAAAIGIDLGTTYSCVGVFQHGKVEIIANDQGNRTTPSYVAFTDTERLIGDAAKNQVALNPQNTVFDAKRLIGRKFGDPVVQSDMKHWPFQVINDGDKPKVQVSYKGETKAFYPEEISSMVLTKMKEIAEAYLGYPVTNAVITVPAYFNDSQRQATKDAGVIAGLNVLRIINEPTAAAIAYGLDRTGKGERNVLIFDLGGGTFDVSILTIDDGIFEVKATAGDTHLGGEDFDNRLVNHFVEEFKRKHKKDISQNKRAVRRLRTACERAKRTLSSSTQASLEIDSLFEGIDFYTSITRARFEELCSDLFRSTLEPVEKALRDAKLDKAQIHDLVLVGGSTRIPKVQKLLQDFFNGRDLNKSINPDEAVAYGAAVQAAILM
T2 sequence (P11142 1-385): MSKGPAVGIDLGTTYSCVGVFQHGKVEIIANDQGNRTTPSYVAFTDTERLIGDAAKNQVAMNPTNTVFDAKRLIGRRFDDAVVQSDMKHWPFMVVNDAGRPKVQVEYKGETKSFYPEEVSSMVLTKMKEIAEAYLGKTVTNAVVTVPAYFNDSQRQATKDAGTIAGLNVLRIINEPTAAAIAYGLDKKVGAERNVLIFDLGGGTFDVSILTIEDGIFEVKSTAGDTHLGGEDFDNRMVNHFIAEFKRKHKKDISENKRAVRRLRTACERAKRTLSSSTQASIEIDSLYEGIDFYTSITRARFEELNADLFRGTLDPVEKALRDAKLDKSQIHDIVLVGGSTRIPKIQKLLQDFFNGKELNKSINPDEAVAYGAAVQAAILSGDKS
T3 sequence (P38646 52-431): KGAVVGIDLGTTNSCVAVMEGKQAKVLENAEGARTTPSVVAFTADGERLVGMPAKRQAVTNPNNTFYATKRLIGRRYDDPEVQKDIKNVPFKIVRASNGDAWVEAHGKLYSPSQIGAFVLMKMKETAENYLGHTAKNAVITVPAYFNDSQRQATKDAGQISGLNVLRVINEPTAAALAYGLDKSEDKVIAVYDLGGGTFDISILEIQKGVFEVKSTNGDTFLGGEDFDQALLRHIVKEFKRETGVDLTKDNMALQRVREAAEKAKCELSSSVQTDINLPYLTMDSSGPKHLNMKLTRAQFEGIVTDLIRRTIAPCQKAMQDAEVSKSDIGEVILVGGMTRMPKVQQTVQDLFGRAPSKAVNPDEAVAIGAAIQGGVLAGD

`CSc1nc(N)c2ncn([C@@H]3O[C@H](COP(=O)(O)OP(=O)(O)O)[C@@H](O)[C@H]3O)c2n1` [2-MeS ADP, 2-methylthio-adenosine-5’-diphosphate]: the “binding to Hsp70-NBD (in words)” value in assay [1] (ITC) is given as “did not yield data that could be fitted”. The “binding to Hsc70-NBD (in words)” value in assay [2] (ITC) is recorded as “did not yield data that could be fitted”. This molecule also showed a Kd in assay [3] of 9.81 µM. In assay [3] (ITC, 25 °C, mortalin-NBD), this molecule displayed a ΔΗ of -2.96 ± 0.865 kcal/mol and a ΔS of 54.5 ± 16.5 J/mol·K. In assay [3] (setting [8]), the “decrease in affinity compared to ADP” value is reported as approximately 2 fold. Besides, the “inhibition of Hsc70-NBD (in words)” value in assay [4] is “no reliably demonstrable inhibition”. Moreover, in assay [5], the IC50 is 902 µM and the Ki is 523 ± 98.3 µM. Further, the “inhibition of Hsp70-NBD (in words)” value in assay [6] is “no reliably demonstrable inhibition”.

Take `O=P(O)(O)OP(=O)(O)OC[C@H]1O[C@@H](n2cnc3c(NCc4ccco4)ncnc32)[C@H](O)[C@@H]1O` [6-Fu ADP, N6-furfuryladenosine-5’-diphosphate]: the results for the Kd in assay [1], in assay [2] and in assay [3] were 4.27 µM, 8.7 µM and 5.84 µM, respectively. Besides, the ΔΗ in assay [1] (ITC, 25 °C, Hsp70-NBD) was -2.395 ± 0.562 kcal/mol; in assay [2] (ITC, 25 °C, Hsc70-NBD) it was -5.457 ± 0.514 kcal/mol; in assay [3] (ITC, 25 °C, mortalin-NBD), -5.04 ± 0.277 kcal/mol. The ΔS in assay [1] (ITC, 25 °C, Hsp70-NBD) came out at 68.77 ± 8.28 J/mol·K; in assay [2] (ITC, 25 °C, Hsc70-NBD), 19.22 ± 5.06 J/mol·K; in assay [3] (ITC, 25 °C, mortalin-NBD) it was 28.7 ± 6.85 J/mol·K. In addition, the values for the IC50 in assay [4], in assay [5] and in assay [6] were 6780 µM, 558 µM and 3240 µM, respectively. For the same molecule, the Ki came to 723 ± 179 µM in assay [4], 565 ± 49.6 µM in assay [5] and 1860 ± 172 µM in assay [6].

For `Cc1cccc(CNc2ncnc3c2ncn3[C@@H]2O[C@H](COP(=O)(O)OP(=O)(O)O)[C@@H](O)[C@H]2O)c1` [6-(3-MeBn) ADP, N6-(3-methylbenzyl)adenosine-5’-diphosphate], the Kd in assay [1] stood at 0.252 µM; in assay [2] it was 3.35 µM; in assay [3], 11.4 µM. Also, the ΔΗ is -4.787 ± 0.225 kcal/mol in assay [1] (ITC, 25 °C, Hsp70-NBD); -10.22 ± 0.906 kcal/mol in assay [2] (ITC, 25 °C, Hsc70-NBD); -3.13 ± 0.0545 kcal/mol in assay [3] (ITC, 25 °C, mortalin-NBD). The ΔS is on record as 58.44 ± 3.96 J/mol·K in assay [1] (ITC, 25 °C, Hsp70-NBD); −41.10 ± 12.94 J/mol·K in assay [2] (ITC, 25 °C, Hsc70-NBD); 50.2 ± 1.73 J/mol·K in assay [3] (ITC, 25 °C, mortalin-NBD). Moreover, the IC50 in assay [4] was 8040 µM; in assay [5] it was 1430 µM; in assay [6] it was 1870 µM. In addition, the Ki in assay [4] turned out to be 682 ± 179 µM; in assay [5], 675 ± 99.4 µM; in assay [6], 1300 ± 148 µM.

Consider `Nc1ncnc2c1ncn2[C@@H]1O[C@H](COP(=O)(O)OP(=O)(O)O)[C@@H](O)[C@H]1O` [ADP, reference compound], for which the Kd in assay [1] (ITC, 25 °C, Hsp70-NBD) is 0.0435 µM; in assay [2] (ITC, 25 °C, Hsc70-NBD), 0.0665 µM; in assay [7] it was 5.3 ± 0.106 µM. For the same molecule, the ΔΗ was -5.731 ± 0.203 kcal/mol in assay [1] (ITC, 25 °C, Hsp70-NBD); -7.359 ± 0.022 kcal/mol in assay [2] (ITC, 25 °C, Hsc70-NBD); -6.52 ± 0.308 kcal/mol in assay [3] (ITC, 25 °C, mortalin-NBD). Besides, the ΔS is listed as 60.54 ± 3.65 J/mol·K in assay [1] (ITC, 25 °C, Hsp70-NBD); 34.19 ± 1.55 J/mol·K in assay [2] (ITC, 25 °C, Hsc70-NBD); 9.36 ± 4.48 J/mol·K in assay [3] (ITC, 25 °C, mortalin-NBD). The “log IC50” value in assay [4] (Hsc70-NBD, ATP 50 μM, one-site logIC50 fit) was 2.734 ± 0.117; in assay [6] (Hsp70-NBD, ATP 50 μM, one-site logIC50 fit), 2.697 ± 0.091. The Ki in assay [4] (read-out: KIapp, Hsc70-NBD, ATP 50 μM, Morrison fit, ~ denotes ambiguous data) was determined as 239 ± 32.2 µM; in assay [5] (setting [9]), 353 ± 36.2 µM; in assay [6] (read-out: KIapp, Hsp70-NBD, ATP 50 μM, Morrison fit, ~ denotes ambiguous data) it was 440 ± 47.8 µM.

On to `O=P(O)(O)OP(=O)(O)OC[C@H]1O[C@@H](n2cnc3c(NC4CCCCC4)ncnc32)[C@H](O)[C@@H]1O` [6-cHe ADP, N6-cyclohexyladenosine-5’-diphosphate], for which the Kd in assay [1] was 0.199 µM; in assay [2], 0.357 µM; in assay [3], 14.1 µM. Moreover, the ΔΗ was -4.967 ± 0.146 kcal/mol in assay [1] (ITC, 25 °C, Hsp70-NBD); -6.006 ± 0.562 kcal/mol in assay [2] (ITC, 25 °C, Hsc70-NBD); -5.28 ± 0.0693 kcal/mol in assay [3] (ITC, 25 °C, mortalin-NBD). The ΔS in assay [1] (ITC, 25 °C, Hsp70-NBD) is recorded as 57.67 ± 0.64 J/mol·K; in assay [2] (ITC, 25 °C, Hsc70-NBD), 37.74 ± 7.36 J/mol·K; in assay [3] (ITC, 25 °C, mortalin-NBD) it was 18.84 ± 0.87 J/mol·K. Besides, the IC50 in assay [4] is 2230 µM; in assay [5], 1600 µM; in assay [6], 2490 µM. The Ki is 622 ± 183 µM in assay [4], 733 ± 82.1 µM in assay [5] and 1240 ± 164 µM in assay [6]. In addition, the “inhibition of ATP hydrolysis of mortalin-NBD (in words)” value in assay [5] was “weakest inhibition”.

`O=P(O)(O)OP(=O)(O)OC[C@H]1O[C@@H](n2cnc3c(NCc4ccccc4)ncnc32)[C@H](O)[C@@H]1O` [6-Bn ADP, N6-benzyladenosine-5’-diphosphate]: the Kd in assay [1] was 2.16 µM; in assay [2], 0.159 µM; in assay [3], 3.52 µM. Further, the ΔΗ is -3.941 ± 1.02 kcal/mol in assay [1] (ITC, 25 °C, Hsp70-NBD); -4.077 ± 0.0645 kcal/mol in assay [2] (ITC, 25 °C, Hsc70-NBD); -2.99 ± 0.839 kcal/mol in assay [3] (ITC, 25 °C, mortalin-NBD). The ΔS in assay [1] (ITC, 25 °C, Hsp70-NBD) came to 53.04 ± 14.20 J/mol·K; in assay [2] (ITC, 25 °C, Hsc70-NBD), 72.13 ± 2.77 J/mol·K; in assay [3] (ITC, 25 °C, mortalin-NBD) it was 61.8 ± 12.1 J/mol·K. The “affinity tighter than ADP” value in assay [3] (setting [8]) was ~ 1.5 fold. Further, the IC50 in assay [4] is 1470 µM; in assay [5] it was 119 µM; in assay [6], 2330 µM. Moreover, the Ki was 295 ± 67.2 µM in assay [4], 86.5 ± 10.3 µM in assay [5] and 1610 ± 137 µM in assay [6]. Besides, the “inhibition of ATP hydrolysis of mortalin-NBD (in words)” value in assay [5] was “more effectively compared to ADP”.

For the molecule `O=P(O)(O)OP(=O)(O)OC[C@H]1O[C@@H](n2cnc3c(NCCc4ccccc4)ncnc32)[C@H](O)[C@@H]1O` [6-PheEt ADP, N6-(2-phenylethyl)adenosine-5’-diphosphate], the Kd is 0.143 µM in assay [1], 0.237 µM in assay [2] and 4.19 µM in assay [3]. Further, the ΔΗ was -10.8 ± 0.208 kcal/mol in assay [1] (ITC, 25 °C, Hsp70-NBD); -4.316 ± 0.022 kcal/mol in assay [2] (ITC, 25 °C, Hsc70-NBD); -8.1 ± 0.495 kcal/mol in assay [3] (ITC, 25 °C, mortalin-NBD). The ΔS was −22.97 ± 3.25 J/mol·K in assay [1] (ITC, 25 °C, Hsp70-NBD); 65.31 ± 1.22 J/mol·K in assay [2] (ITC, 25 °C, Hsc70-NBD); −10.4 ± 5.17 J/mol·K in assay [3] (ITC, 25 °C, mortalin-NBD). In addition, in assay [3] (setting [8]), the “affinity tighter than ADP” value is recorded as ~ 1.25 fold. Besides, the IC50 was 2100 µM in assay [4], 173 µM in assay [5] and 3120 µM in assay [6]. For the same molecule, the Ki was 445 ± 101 µM in assay [4], 97.3 ± 9.96 µM in assay [5] and 1160 ± 189 µM in assay [6]. Besides, in assay [5], the “inhibition of ATP hydrolysis of mortalin-NBD (in words)” value was “more effectively compared to ADP”.

As for `Nc1nc(Cl)nc2c1ncn2[C@@H]1O[C@H](COP(=O)(O)OP(=O)(O)O)[C@@H](O)[C@H]1O` [2-Cl ADP], the “binding to Hsp70-NBD (in words)” value in assay [1] (ITC) is reported as “did not yield data that could be fitted”. Besides, the “binding to Hsc70-NBD (in words)” value in assay [2] (ITC) is “did not yield data that could be fitted”. In assay [3] (ITC, 25 °C, mortalin-NBD), this molecule yielded a Kd of 1.77 µM, a ΔΗ of -4.54 ± 0.172 kcal/mol and a ΔS of 45.4 ± 3.04 J/mol·K. Moreover, in assay [3] (setting [8]), the “affinity tighter than ADP” value was ~ 3 fold. For the same molecule, the “inhibition of Hsc70-NBD (in words)” value in assay [4] is given as “no reliably demonstrable inhibition”. Further, in assay [5], the “inhibition of ATP hydrolysis of mortalin-NBD (in words)” value is “more effectively compared to ADP”. Moreover, in assay [5] (setting [9]), the Ki was determined as 45.1 ± 2.42 µM. The “inhibition of Hsp70-NBD (in words)” value in assay [6] was “no reliably demonstrable inhibition”.
